UPR CHOP act – activators of apoptotic arm of unfolded protein response (CHOP); CHO-CHOP luciferase reporter, UPR activation, luminescence; percent of tunicamycin response over DMSO baseline; activation, % at 10 µM; 0.34% of 330,000 active;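 active = at 10 µM dose, activation of 40% or more, normalized to positive control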;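 note: 100% = tunicamycin at 10 µg/mL and 0% = DMSO alone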
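System: CHO-CHOP luciferase reporter cell line; amount: 500 cells/well; buffer or medium: F12 medium containing 10% fetal bovine serum; incubation: 6 h compound exposure at 37 °C after overnight seeding; measured by: luciferase luminescence after 10 min with Steady-Glo reagent; evaluation: % reporter activation, DMSO baseline versus tunicamycin full activation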
B2AR ag – activates human beta-2 adrenergic receptor causing internalization | Am2.2-beta2AR cells, FAP receptor internalization, flow cytometry | response, % (test concentration not listed) | 0.43% of 340,000 active;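 active = response above a set limit, near 3 SD of response in nonfluorescent compounds, cut at about 42% in these data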
Dynein transport – blocks dynein driven cargo transport along microtubules; 3617.4 mouse cells, GR-EGFP nuclear translocation imaging; test concentration mostly 20 µM; stimulated with dexamethasone, 1 µM; stronger effect = lower value; z-score, hits read low; 0.47% of 220,000 active;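 active = plate z-score of nuclear minus cytoplasmic receptor signal below a set negative limit, without overly bright fluorescence or cell loss, cut at about -3.5 in these data, passing the limit was not always enough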;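 note: z-score of nuclear minus cytoplasmic ring GR-EGFP intensity difference per well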
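Also added – dexamethasone, 1.0 µM final · Buffer or medium – tet-free, stripped-serum medium · Schedule – induction 48 h, compound 1 h, agonist 30 min · Detection – formaldehyde fixation, Hoechst nuclear stain, 10x automated fluorescence imaging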
Mdm2 MdmX PPI – disrupts the human Mdm2-MdmX interaction; O15151+Q00987; SaOS-2 split-luciferase Mdm2/MdmX complementation, luminescence; inhibition, % at 8 µM; 3% of 330,000 active; AID 485346;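 active = inhibition of at least 50% at 8 µM in the primary screen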
Target sequence (O15151 whole entry, looked up): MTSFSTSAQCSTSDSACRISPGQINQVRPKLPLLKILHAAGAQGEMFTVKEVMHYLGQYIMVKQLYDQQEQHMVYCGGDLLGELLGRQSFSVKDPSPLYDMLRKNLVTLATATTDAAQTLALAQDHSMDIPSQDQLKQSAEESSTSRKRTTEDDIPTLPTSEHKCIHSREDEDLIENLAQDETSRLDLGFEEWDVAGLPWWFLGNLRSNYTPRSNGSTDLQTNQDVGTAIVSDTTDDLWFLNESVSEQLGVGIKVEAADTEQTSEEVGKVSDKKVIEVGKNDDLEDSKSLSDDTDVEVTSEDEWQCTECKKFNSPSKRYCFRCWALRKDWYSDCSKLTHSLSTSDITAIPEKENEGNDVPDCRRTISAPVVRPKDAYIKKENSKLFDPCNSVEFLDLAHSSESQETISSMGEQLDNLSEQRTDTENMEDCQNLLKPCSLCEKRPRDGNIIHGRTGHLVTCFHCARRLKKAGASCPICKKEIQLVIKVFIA
Target sequence (Q00987 whole entry, looked up): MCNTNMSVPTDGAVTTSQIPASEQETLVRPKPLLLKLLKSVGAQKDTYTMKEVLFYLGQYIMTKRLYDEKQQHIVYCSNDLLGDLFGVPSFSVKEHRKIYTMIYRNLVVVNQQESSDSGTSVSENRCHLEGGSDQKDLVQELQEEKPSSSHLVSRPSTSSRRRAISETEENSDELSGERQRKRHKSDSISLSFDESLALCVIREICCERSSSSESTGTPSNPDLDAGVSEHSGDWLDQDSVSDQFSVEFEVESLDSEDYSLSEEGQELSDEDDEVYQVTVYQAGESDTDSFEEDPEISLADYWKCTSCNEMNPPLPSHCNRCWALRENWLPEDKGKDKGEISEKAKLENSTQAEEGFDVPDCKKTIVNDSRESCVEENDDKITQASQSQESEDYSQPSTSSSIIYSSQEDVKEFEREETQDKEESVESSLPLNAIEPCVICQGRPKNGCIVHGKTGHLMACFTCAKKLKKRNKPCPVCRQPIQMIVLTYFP
MDM2 E3 inh – inhibitors of human Mdm2 E3 ubiquitin ligase | Q00987 | AID 1230 | cell-based MDM2 ubiquitination luciferase reporter, 2 h; 0 = plate control, 100 = twice control, blank-subtracted | signal enhancement, % at 5 µM | 0.11% of 210,000 active;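 active = signal enhancement of 30% or more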;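 note: luminescence tracks abundance of the self-degrading MDM2-luciferase fusion protein; higher signal means inhibition of MDM2 E3 ligase activity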
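test system = mammalian cells stably expressing self-ubiquitinating, self-degrading MDM2 E3–luciferase fusion | quantity = 2000 cells/well | incubation = cell settling 4 h, compound treatment 2 h, both 37 °C | signal = luminescence with SteadyLite reagent, 15 min at room temperature | evaluation = % enhancement relative to plate controls after blank subtraction | benchmarks = plate controls and plate blanks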
XBP1 UPR activ – adaptive UPR (XBP1) activation. CHO-XBP1 luciferase reporter, IRE1-XBP1 UPR activation, luminescence; percent of tunicamycin response, DMSO as zero. activation, % at 20 µM. AID 463104. 0.33% of 330,000 active;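 active = versus positive control, 20 µM dose yields 30% or more activation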;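 note: 100% = tunicamycin at 10 µg/mL and 0% = DMSO only wells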
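incubation = overnight seeding at 37 °C, 6 h compound treatment at 37 °C | assay system = CHO-XBP1 cells stably carrying IRE1-XBP1-driven luciferase reporter | input = 1000 cells per well | detection = luciferase luminescence | dosing = single point, 20 µM final compound, 1% DMSO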
Mdm2-MdmX conf – human Mdm2/MdmX binding inhibition, confirmed; shares compounds with Mdm2 MdmX PPI; luminescent assay; inhibition, % at 8 µM; 55% of 10,000 active; AID 489028; in the data active = inhibition above about 40%
FLuc counter – counter-screen for Mdm2/MdmX inhibitors: full-length luciferase; 77% of 6,200 active; SaOS-2 full-length luciferase counterscreen, luminescence; inhibition, % at 8 µM; shares compounds with Mdm2 MdmX PPI; AID 504607;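 active = mean inhibition at 8 µM reaching about 37%, which flags the compound as non-specific, limit read from the data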;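 note: p53-null SaOS-2 cells with luciferase driven by a doxycycline-inducible promoter; compound on cells about two nights before reading with doxycycline added after day one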
* hit, by the source's call; x = not tested or not shown. Sampled rows, rich in hits. Any-hit rate of the full collection: about 3.7%.

SMILES | UPR CHOP act | B2AR ag | Dynein transport | Mdm2 MdmX PPI | MDM2 E3 inh | XBP1 UPR activ | Mdm2-MdmX conf | FLuc counter
CNC(=O)c1c(O)c2cccc3c2n(c1=O)CCC3 | 0 | 2 | x | 75* | x | -1 | 84* | 47*
Cc1nc2ccc(Br)cn2c1C(=O)N/N=C\c1ccc(C(C)C)cc1 | 4 | 4 | x | 57* | x | 1 | 48* | 64*
N#CC1=C(N)Oc2cc(N)ccc2C1c1ccc(F)cc1 (stereo unspecified) | -4 | -11 | -0.74 | 29 | -5 | 0 | x | x
COc1ccccc1NC(=O)CCN1C(=O)/C(=C\c2cc(OC)c(OC)c(OC)c2)SC1=S | 2 | 7 | x | 52* | x | -4 | -2 | x
CCN(CCCNC(=O)COc1cc(=O)n(CC)c2ccccc12)c1ccccc1 | 2 | 0 | 1.5 | 61* | -3 | 0 | 28 | x
O=S(c1ccc2ccccc2c1)c1cnns1 (stereo unspecified) | -9 | -7 | -0.97 | 57* | -16 | -11 | 28 | x
CCc1cc(SC#N)cc(C)c1N | 0 | -8 | 0.64 | -8 | 8 | -3 | x | x
Cc1ccc2nc(-c3ccccn3)c(Nc3ccccc3C)n2c1 | 19 | 9 | 1.6 | 86* | -4 | 7 | 75* | 36
COc1cc(C2Nc3ccc4ncccc4c3C3=C2C(=O)CCC3)cc(OC)c1OC (stereo unspecified) | 2 | -17 | 1.1 | -19 | 5 | 10 | x | x
O=[N+]([O-])c1ccc(O)c(/C=N/Nc2nc3ccccc3[nH]2)c1 | 5 | -6 | -1.2 | 89* | x | 4 | 52* | 48*
Cc1cnn(-c2cc(N/N=C/c3ccc(F)cc3)ncn2)c1 | 3 | 8 | 1.1 | 52* | -2 | 6 | 42* | 101*
CC(NC(=S)NC1CCCCC1)c1ccc(C(C)(C)C)cc1 (stereo unspecified) | 5 | 7 | x | 67* | x | -3 | 24 | x
COc1ccccc1NC(=O)/C=C\c1ccco1 | 5 | 2 | x | -3 | x | -4 | x | x
O=C(CNc1cccc([N+](=O)[O-])c1)N/N=C/c1ccc([N+](=O)[O-])o1 | 1 | -2 | -0.28 | 3 | -8 | -2 | x | x
Cc1cccc(OCC(O)Cn2c(=N)n(CCN3CCCCC3)c3ccccc32)c1 (stereo unspecified) | -1 | 21 | -0.71 | 53* | -1 | 2 | 46* | 61*
C/C=C1\COC(C(=O)NCCN2CCCC2)(C(F)(F)F)C=C1C=C1CCCCC1 (stereo unspecified) | 1 | 12 | x | 53* | x | 3 | 20 | x
C=C(C)COc1ccc(-c2[nH]ncc2-c2ccc(OC)c(OC)c2)c(O)c1 | 0 | -1 | -0.18 | 66* | 2 | 3 | 60* | 56*
Cn1c(=O)[nH]c(=O)c2c1nc(SCC(N)=O)n2Cc1cccc(Br)c1 | -1 | -3 | x | 63* | x | 0 | 32 | x
Cc1ccc(OCC(=O)Nc2cccnc2Cl)cc1C | 1 | 10 | x | -19 | x | 0 | x | x
Cc1nn(-c2ccccn2)c2c1C(=O)CC(C)(C)C2Br (stereo unspecified) | 0 | -4 | -1.4 | -6 | -7 | -1 | x | x
CCN1C(=O)[C@H]2[C@@H](c3ccc(-c4cccc(Cl)c4)cc3)N[C@@](CC(C)C)(C(=O)OC)[C@H]2C1=O | -1 | 0 | x | 52* | x | 0 | 22 | x
O=C(N/N=C/c1ccc(Cl)cc1)c1cc2c(s1)-c1ccccc1CC2 | -1 | -9 | -0.35 | 65* | 0 | -1 | 60* | 47*
CCCCCN(C(=O)CCC(=O)OC(C)C(=O)c1ccccc1)c1c(N)n(CCCC)c(=O)[nH]c1=O (stereo unspecified) | -1 | -4 | x | 23 | x | 1 | x | x
COc1ccc(C)cc1S(=O)(=O)n1c([N+](=O)[O-])cnc1C | 1 | 0 | x | 11 | x | -2 | x | x
Cc1cc(C)n2nc(C(=O)Nc3ccc(S(=O)(=O)N4CCCCC4)cc3)nc2n1 | 1 | 0 | -0.51 | 8 | -19 | -1 | x | x
SMILES | UPR CHOP act | B2AR ag | Dynein transport | Mdm2 MdmX PPI | MDM2 E3 inh | XBP1 UPR activ | Mdm2-MdmX conf | FLuc counter
Cc1nn(-c2ccccc2)c(N2CCCC2)c1/C=N/NC(=O)c1cc(-c2ccccc2)nc2ccccc12 | 4 | 4 | -0.7 | 57* | -18 | 0 | 47* | 68*
CN(CC(=O)Nc1ccc(F)cc1)CC(=O)N1CCCC1 | -2 | -3 | x | -10 | x | 1 | x | x
COc1ccc(Br)cc1C(=O)Nc1ccc(NC(=O)c2ccco2)cc1 | -1 | -17 | -0.79 | 14 | -14 | 1 | x | x
CCN(CC)C(=O)N1CCN(c2c([N+](=O)[O-])c(=O)oc3ccccc23)CC1 | 2 | -9 | x | 15 | x | 1 | x | x
O=C(Nc1ccc(Cl)c(C(F)(F)F)c1)NC1CC2CCCC(C1)N2Cc1ccccc1 (stereo unspecified) | 4 | x | -0.89 | 83* | -4 | 10 | 52* | 60*
COc1cccc(-c2nc(NCc3ccccc3)c3ccccc3n2)c1O | 2 | 5 | x | 56* | x | 2 | 16 | x
COC(=O)C(Cc1ccccc1)NCC(=O)Nc1cccc(Cl)c1C (stereo unspecified) | 1 | -3 | x | 12 | x | 1 | x | x
Cc1c(C)[n+](=O)c(C)c(C)n1[O-] | x | -2 | x | x | x | x | x | x
Cc1ccc([N+](=O)[O-])cc1N/C=C1\CCCCC1=O | 3 | -5 | -0.29 | -38 | 8 | -2 | x | x
O=C(NCCN1CCOCC1)c1ccc(NS(=O)(=O)c2cccc([N+](=O)[O-])c2)cc1 | -1 | 4 | x | -10 | x | 3 | x | x
CCOC(=O)c1cccc2c1-c1ccccc1/C2=N/O | 0 | 1 | -0.68 | 76* | -16 | 10 | 57* | 31
CCC(C)[C@H](NC(=O)c1cc2cc(Cl)ccc2n1C)C(=O)N1CCC(C(=O)O)CC1 (stereo partly specified) | 1 | 4 | x | 26 | x | 0 | x | x
Cc1c(CCC(=O)NC2CC2)c(=O)oc2cc(O)ccc12 | 1 | -1 | x | 7 | x | 1 | x | x
Brc1ccc(N=Nc2ccc3ccccc3n2)cc1 | -10 | 19 | -0.15 | 79* | -96 | -11 | 72* | 48*
COc1ccc(C(=O)NCC(=O)OCC(=O)Nc2cc([N+](=O)[O-])ccc2F)cc1 | 0 | 2 | -0.3 | 16 | -2 | 0 | x | x

Assay outcomes (PubChem BioAssay)
